NALP3 yeast inh: blocks the NALP3 inflammasome reconstituted in yeast; Yeast reconstituted NLRP3/ASC/caspase-1, beta-gal luminescence, 24 h; inhibition, % at 10 µM; hit rate 0.39% among 330,000;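 active means inhibition of 50% or more; inactive means inhibition below 50%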;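 further: plate controls were induced DMSO wells for no effect and uninduced yeast grown without galactose for full effect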
MC4R barr agon: agonists of human melanocortin 4 receptor (MC4R) beta-arrestin; P32245; U2OS MC4R beta-arrestin complementation, luminescence; percent of melanotan II response, DMSO zero; activation, % at 8.9 µM; hit rate 0.98% among 360,000; AID 540308;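 active means activation above a per-plate cutoff, the mean activation of sample wells on that plate plus 3 SD, cut at about 8% in these data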
Target sequence (P32245 whole entry, looked up): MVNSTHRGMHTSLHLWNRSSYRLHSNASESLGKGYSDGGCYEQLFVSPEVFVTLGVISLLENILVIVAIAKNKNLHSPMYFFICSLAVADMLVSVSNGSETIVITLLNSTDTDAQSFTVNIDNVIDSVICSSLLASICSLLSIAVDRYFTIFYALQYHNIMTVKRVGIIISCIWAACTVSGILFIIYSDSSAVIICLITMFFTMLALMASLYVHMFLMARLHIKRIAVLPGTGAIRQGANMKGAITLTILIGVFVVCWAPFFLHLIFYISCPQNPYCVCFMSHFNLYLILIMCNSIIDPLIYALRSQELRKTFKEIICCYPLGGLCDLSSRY
TbMetRS inhib: blocks T. brucei methionyl-tRNA synthetase activity; purified T. brucei MetRS, ATP depletion, Kinase-Glo luminescence; inhibition, % at 11.9 µM; hit rate 0.4% among 360,000;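 active means inhibition above a per-plate cutoff of the control wells' mean inhibition plus 3 SD, cut at about 5.5% in these data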;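 further: 0% = DMSO wells median and 100% = median of wells with control inhibitor compound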
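assay system = parasite MetRS enzyme | timing = 15 min preincubation, 2 h reaction, all 25 °C | evaluation = percent inhibition relative to median high and low control wells | medium = HEPES buffer containing pyrophosphatase, BSA, spermine, DTT | compound = single dose, 11.9 µM final nominal, 0.9% final DMSO | detection = Kinase-Glo luminescence, ATP depletion format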
MC4R antag cAMP: blocks human MC4R cAMP signaling. P32245. MC4R-expressing cells, MTII-stimulated cAMP, LANCE TR-FRET. inhibition, % at 6.5 µM. hit rate 0.48% among 360,000. AID 540295;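 active means inhibition above its plate's cutoff, the mean of tested wells on that plate plus 3 SD, cut at about 29% in these data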;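 further: 0% = Melanotan II alone and 100% = Melanotan II plus saturating MCL0020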
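Assay system: U2OS cells stably expressing human melanocortin 4 receptor (MC4R) / Dosing: 6.5 µM / Timing: compound 30 min, challenge 1 h, detection 1 h / Measured by: Eu-cAMP/anti-cAMP TR-FRET, emission 671 nm / Replicates: singlicate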
NALP1 inh: blocks the NALP1 inflammasome reconstituted in yeast; S. cerevisiae NALP1/ASC/caspase-1 growth, X-gal OD620, 72 h; inhibition, % at 10 µM; hit rate 0.61% among 280,000; AID 2071; in the data active means inhibition mostly above about 24%, no sharp cut-off; inactive means mostly below about 32%
A1 inh: inhibitors of the anti-apoptotic protein A1, read as caspase activation. MEF A1-2A-BIM cells, Caspase-Glo 3/7 luminescence, 3 h; percent of clofoctol response, vehicle zero. caspase activation, % (concentration not given with the values). hit rate 0.066% among 330,000. AID 2462;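 active means over half of replicate activation scores above 10%, or exactly half above 10 with the replicate mean above 10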
NALP3 confirm: NALP3 inhibition confirmation in yeast | yeast expressing human NALP3, luminescence | shares compounds with NALP3 yeast inh | hit rate 81% among 1,300 | inhibition, % at 10 µM; in the data active means inhibition above about 48%
Casp1 ASC ctr: caspase-1-ASC yeast counter-screen hit; shares compounds with NALP3 yeast inh; yeast expressing Caspase-1-ASC, luminescence counter screen; inhibition, % at 10 µM; hit rate 66% among 1,000; AID 488784
NALP3 yeast rt: confirmation retest of NALP3 inhibitors in yeast; shares compounds with NALP3 yeast inh; yeast expressing human NALP3, luminescence read-out; inhibition, % at 10 µM; hit rate 53% among 1,000; AID 488794
Numbers without * were called inactive; / = not tested or not shown; + = active, no number. Sampled rows, rich in hits. Any-hit rate of the full collection: about 2.5%. Unless noted, no stated cut-off is given here; in the data, active means inhibition above about 50%; inactive means the rest.

SMILES | NALP3 yeast inh | MC4R barr agon | TbMetRS inhib | MC4R antag cAMP | NALP1 inh | A1 inh | NALP3 confirm | Casp1 ASC ctr | NALP3 yeast rt
Cc1ccc(S(=O)(=O)c2ncccc2[N+](=O)[O-])cc1 | 57.9* | -2.8 | 0.4 | 24.7 | 36.1* | 0.7 | 68.7* | 67.9* | 57.9*
O=C(N/N=C\c1ccc(-c2ccccc2[N+](=O)[O-])o1)C1COc2ccccc2O1 (centres undefined) | 11.2 | -1.5 | 0.1 | 9.9 | 25.1 | -0.4 | / | / | /
COc1ccccc1N1CCN(S(=O)(=O)CCNC(=O)Cc2ccc(F)cc2)CC1 | 13.2 | -5.5 | 0.1 | -2.4 | / | 0.4 | / | / | /
O=C(NC(c1ccc2c(c1)OCO2)c1ccccn1)C1CCN(CCOc2ccc(Cl)cc2Cl)CC1 (centres undefined) | / | 1.2 | 0.1 | 5.3 | / | / | / | / | /
OC(c1ccccc1)c1ncc(-c2ccc(C(F)(F)F)cc2)[nH]1 (centres undefined) | / | -1.3 | -0.1 | -0.5 | / | / | / | / | /
CCN(CC)C(=O)Cn1cc(S(=O)(=O)CC(=O)NCCc2ccccc2)c2ccccc21 | 6.0 | -2.0 | -0.1 | -1.4 | 9.5 | -0.3 | / | / | /
CCOc1ncccc1C(=O)Nc1cc(S(=O)(=O)N(CC)CC)ccc1N1CCOCC1 | 18.5 | 1.6 | -0.6 | 9.8 | / | 0.9 | / | / | /
Nc1c(-c2ccccc2)cnn1-c1cccc(Cl)c1 | 50.3* | 3.0 | 0.6 | -1.4 | 25.6 | -10.5 | 76.0* | 59.2* | 54.5*
COC(=O)COc1ccc(/C=N/NS(=O)(=O)c2ccccc2)cc1 | 9.5 | -0.7 | -1.6 | 8.0 | 8.9 | 0.5 | / | / | /
CCCCCC(=O)N1CCN(CCN=CC2=C(O)CC(c3ccco3)CC2=O)CC1 (centres undefined) | 53.4* | -0.1 | -0.4 | 7.7 | -14.9 | 0.4 | 54.4* | 42.9 | 51.8*
Nc1ncnc2c1ncn2[C@@H]1O[C@H](CN2CCCS2(=O)=O)[C@@H](O)[C@H]1O | 3.6 | -1.3 | -0.9 | 6.0 | / | 0.8 | / | / | /
O[C@@H]1[C@@H](O)C=C2CCN3Cc4cc5c(cc4[C@H]1C23)OCO5 (some centres undefined) | 63.8* | -1.1 | -1.5 | 3.0 | / | 0.5 | 79.1* | 59.7* | 57.9*
CSCc1c(C(=O)OCC(=O)NC2CCCCC2)oc2ccccc12 | -1.4 | 1.7 | -0.2 | -6.6 | / | 0.1 | / | / | /
Cc1cc(N(C)C)ccc1N=Nc1ccc(N)cc1 | 51.1* | -1.5 | 0.5 | 10.4 | / | -0.5 | 44.5 | 45.5 | 39.9
CC(C)NC(=O)[C@]1(C)CCC[C@@]2(C)C3CC[C@@]4(C)C[C@]3(CCC21)CC4=O (some centres undefined) | 58.7* | -0.8 | -0.2 | -3.7 | / | 1.7 | 49.2 | 52.8* | 53.1*
COCCNC(=O)C1(C)CCCN(C(=O)c2ccc(F)cc2Cl)C1 (centres undefined) | / | 0.3 | -0.2 | -5.3 | / | / | / | / | /
COc1ccc(CN=C2NN=C(c3ccc(Cl)cc3)CS2)cc1 | -10.8 | -1.4 | -0.8 | 12.9 | 7.2 | -0.4 | / | / | /
O=C(Cc1ccccc1)Nc1ccc(NC(=O)c2ccccc2)nc1 | 19.2 | -0.1 | 0.5 | 12.7 | 1.2 | -2.0 | / | / | /
N#Cc1ccc(NC(=O)Cn2cnc([N+](=O)[O-])c2)cc1 | 7.7 | -0.2 | -1.0 | 20.1 | 15.2 | 0.5 | / | / | /
O=C(Cc1ccc(NC(=O)C2CCCN(C(=O)C3CCC3)C2)cc1)Nc1cccc(C(=O)N2CCCCC2)c1 (centres undefined) | / | -3.4 | -1.0 | 9.1 | / | / | / | / | /
CN(C(=O)COC(=O)c1cccs1)c1ccccc1 | / | -0.7 | -0.1 | 1.5 | / | / | / | / | /
C=CCc1c(C)c(C#N)c2nc3ccccc3n2c1NCCN(C)C | 53.8* | -0.3 | 1.0 | 11.2 | 33.3* | -0.2 | 80.6* | 77.9* | 42.0
O=c1[nH]c(=S)[nH]c2c1C(C1CCCCC1)OC(C1CCCCC1)C2 (centres undefined) | / | / | -0.6 | / | / | / | / | / | /
O=C1c2ccccc2C(=O)C12OC2c1ccc(Cl)cc1 (centres undefined) | -130.7 | / | / | / | -49.1 | 2.0 | -84.7 | / | /
c1ccc(OCc2nnnn2-c2ccccc2)cc1 | -104.7 | -2.6 | -0.1 | 3.4 | -25.3 | 0.1 | -66.3 | -19.9 | -36.1
SMILES | NALP3 yeast inh | MC4R barr agon | TbMetRS inhib | MC4R antag cAMP | NALP1 inh | A1 inh | NALP3 confirm | Casp1 ASC ctr | NALP3 yeast rt
Cc1ccc(Cn2ccsc2=NC(=O)COC(=O)c2ccc(NC(=O)CC#N)cc2)cc1 | 11.0 | -2.4 | -0.5 | 5.2 | / | -0.8 | / | / | /
CC1(C)C2CC[C@]3(C)C(CC=C4[C@@H]5C[C@@](C)(CO)[C@@H]6C[C@@]5(CC[C@]43C)C(=O)O6)[C@@]2(C)CC[C@@H]1O (some centres undefined) | 55.3* | / | / | / | / | 0.2 | 57.5* | 27.5 | 30.4
O=C(Nc1ccccc1Oc1ccccc1)c1ccc(Br)o1 | -21.4 | 4.2 | -1.1 | 0.9 | 34.1 | 0.5 | / | / | /
O=C(CCl)Nc1ccc(N2CCCCCC2)cc1 | 59.8* | 0.5 | -1.1 | -4.2 | 19.3 | -0.1 | 77.2* | 76.0* | 53.0*
Cc1cccc(C)c1NC(=O)C1c2ccccc2OCC(=O)N1CCc1c[nH]c2ccccc12 (centres undefined) | / | / | -0.9 | / | / | / | / | / | /
CCN(C[C@H]1N[C@@](CC)(C(=O)OC)[C@H]2C(=O)N(C)C(=O)[C@@H]12)C(=O)NC(C)C | 13.1 | -2.8 | -0.8 | 3.2 | / | / | / | / | /
Cc1ccc2c(c1)c1c3n2CCN(C(=O)CN2CCN(C)CC2)C3CCC1 (centres undefined) | -13.8 | -2.1 | -1.2 | -5.9 | 24.7 | 0.5 | / | / | /
O=C(/C=C/c1cccs1)N1CCc2ccccc21 | 51.7* | -0.7 | -0.9 | 2.4 | 42.7 | 0.2 | 22.6 | / | /
Cc1oc(-c2ccccc2F)nc1CS(=O)(=O)CC(=O)NCCCN1CCc2ccccc2C1 | 2.6 | -1.5 | -0.9 | 9.6 | 14.6 | 0.1 | / | / | /
CCCc1ccc(C(=O)NNc2cc(Cl)ccc2Cl)cc1 | 57.0* | 5.9 | 3.2 | 15.9 | 5.8 | -0.3 | 53.8* | 55.6* | 49.0
COc1ccc([C@@H]2C[C@H]3[C@@H](CN2S(=O)(=O)c2ccccc2)C(=O)C[C@@H](c2ccccc2F)N3S(=O)(=O)c2ccc(C)cc2)cc1 | / | 1.5 | 0.1 | 5.6 | / | / | / | / | /
Cc1ccc(NC(=O)CCn2cnc3ccccc3c2=O)cc1 | 0.6 | -0.5 | -0.5 | 7.3 | 3.4 | -2.7 | / | / | /
COc1cccc(F)c1C(C[N+](=O)[O-])c1c(N)n(C)c(=O)n(C)c1=O (centres undefined) | 63.6* | 1.0 | -0.8 | -15.2 | + | 1.4 | 43.8 | 56.1* | 32.6
Cc1cccc(OCc2nc3ccccc3n2C)c1 | 53.8* | -0.9 | -0.7 | 12.5 | 4.6 | 0.9 | 72.2* | 54.9* | 41.2
CCc1noc(C)c1C(=O)Nc1nc2c(C)cc(C)cc2s1 | 72.1* | -0.4 | -0.6 | 2.9 | / | 0.4 | 76.7* | 75.1* | 61.1*
COc1ccccc1/C=C1\SC(=S)N(CCC(=O)NCCCN2CCOCC2)C1=O | 20.6 | 0.9 | -0.5 | 12.0 | 5.8 | 0.2 | / | / | /
